Screening results from PubChem.
Shown are actives, neighbours in structure and some others; about 3.7% of the full set was active somewhere.
KCNK9 block = KCNK9 potassium channel inhibitors, primary screen, HEK293 cells, thallium flux; 1.2% of 310,000 active; B-score at 10 µM; Potassium channel subfamily K member 9 (Homo sapiens), Q9NPC2; FluxOR thallium flux fluorescence; hits give low values; AID 488922, 2010;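 active = ratio B-score over 3 SD below the library mean, with starting fluorescence within 5 SD of its mean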;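 also: negative B-score means less thallium flux so channel inhibition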
Kir21 block = inhibitors of mouse Kir2.1 inward-rectifier potassium channel. Inward rectifier potassium channel 2 (Mus musculus), P35561. HEK293-Kir2.1, FluxOR thallium flux fluorescence; hits give low values. B-score at 10 µM. 0.85% of 310,000 active;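 active = fluorescence ratio B-score at or below minus 3 SD of library scores, with starting-brightness B-score within 2 SD, cut at about -4.2 in these data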;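 also: channel flux triggered by added potassium and thallium sulfate stimulus; B-score of peak minus minimum fluorescence over baseline after thallium stimulus; more negative B-score means stronger Kir2.1 block with less thallium influx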
KCNQ1 block = inhibitors of human KCNQ1 channel, primary screen, cell-based, thallium flux, high-throughput. 1.3% of 310,000 active. AID 2642, 2010. Potassium voltage-gated channel subfamily KQT member 1 (Homo sapiens), P51787. CHO-K1 KCNQ1, FluxOR thallium flux fluorescence; hits give high values. B-score at 10 µM;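 active = compounds whose thallium flux B-score, printed positive for inhibition, exceeds three library SD while starting fluorescence stays within three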;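 also: channel opened by potassium depolarization with thallium stimulus after 20 min compound exposure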
Target sequence (P51787 whole entry, looked up): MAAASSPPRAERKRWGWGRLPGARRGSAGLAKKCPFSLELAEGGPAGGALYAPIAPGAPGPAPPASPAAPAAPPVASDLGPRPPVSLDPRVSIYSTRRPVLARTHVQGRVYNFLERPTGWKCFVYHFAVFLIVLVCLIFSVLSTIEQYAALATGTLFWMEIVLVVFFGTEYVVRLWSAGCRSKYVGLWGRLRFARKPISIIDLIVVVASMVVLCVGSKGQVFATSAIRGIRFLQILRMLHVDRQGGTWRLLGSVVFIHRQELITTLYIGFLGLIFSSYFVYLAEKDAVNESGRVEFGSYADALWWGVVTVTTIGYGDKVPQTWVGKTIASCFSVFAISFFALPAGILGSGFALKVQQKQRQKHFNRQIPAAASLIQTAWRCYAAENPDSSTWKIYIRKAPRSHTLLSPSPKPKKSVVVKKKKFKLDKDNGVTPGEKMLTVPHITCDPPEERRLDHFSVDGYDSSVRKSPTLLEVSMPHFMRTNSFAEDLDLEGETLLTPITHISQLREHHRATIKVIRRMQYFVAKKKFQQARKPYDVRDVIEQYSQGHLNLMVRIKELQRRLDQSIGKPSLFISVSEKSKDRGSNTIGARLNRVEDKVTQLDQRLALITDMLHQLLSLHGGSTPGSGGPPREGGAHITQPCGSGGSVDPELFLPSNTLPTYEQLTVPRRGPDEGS
KCNK3 inh = human KCNK3 channel inhibitors, primary screen, CHO cells, FluxOR thallium flux, B-score; FluxOR fluorescence; hits give low values; B-score at 10 µM; 0.84% of 340,000 active;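 active = B-score under library mean minus 4 SD, starting fluorescence ratio at most library mean plus 5 SD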;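 also: more negative B-score means stronger inhibition of thallium flux through KCNK3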
KCNQ1 act = potentiators or activators of KCNQ1 channel, primary screen, cell-based, thallium flux, high-throughput | Potassium voltage-gated channel subfamily KQT member 1 (Homo sapiens), P51787 | CHO-K1 KCNQ1, thallium flux FluxOR fluorescence; hits give high values | B-score at 10 µM | 0.35% of 310,000 active | AID 2648, 2010;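 active = fluorescence ratio B-score, a plate-corrected score, at least three library SD, with initial intensity B-score within 5 SD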
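System: Stable KCNQ1 CHO-K1 line | Incubation: 90 min dye loading and 20 min compound exposure, both at room temperature | Measure: Ratio B score | Medium: Assay buffer for compound exposure, DMSO matched across wells | Compound dosing: Single-concentration screen | Probe or stimulus: K+/Tl+ depolarizing stimulus | Measured by: Kinetic FluxOR fluorescence, 10 s baseline plus 110 s post-stimulus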
hERG rescue = hERG rescue from dofetilide block, primary screen, cell-based, CHO-hERG, FluxOR thallium flux, dofetilide IC70. 0.51% of 310,000 active. activation (rescue from dofetilide block), less the hit threshold, % at 10 µM. Voltage-gated inwardly rectifying potassium channel KCNH2 (Homo sapiens), Q12809. dofetilide IC70 present;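 active = activation above the mean of controls blocked by dofetilide plus 5 SD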;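 also: thallium influx through hERG after potassium depolarization seen as dye fluorescence rise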
KCNQ1 block val = KCNQ1 potassium channel inhibitors, confirmation, cell-based, Tl flux, duplicate; 93% of 1,600 active; KCNQ1 cell line, FluxOR thallium flux fluorescence; inhibition, % at 10 µM; shares compounds with KCNQ1 block;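 active = primary screen active, with duplicate mean exceeding buffer control mean plus 3 SD of buffer wells, cut at about 28% in these data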;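 also: 0% = buffer control ratio and 100% = XE991 inhibitor control ratio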
CHO Tl flux = thallium flux effects in parental CHO cells, counter-screen for KCNQ1 inhibitor project, cell-based, Tl flux; 21% of 1,600 active; AID 588366, 2011; shares compounds with KCNQ1 block; parental CHO-K1, FluxOR thallium flux fluorescence ratio; hits give low values; zero means no signal rise above baseline; fluorescence ratio (Tl flux) at 10 µM;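 active = mean of duplicate thallium-flux fluorescence ratios in parental host cells more than 5 SD below the buffer control mean, cut at about 0.38 in these data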;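 also: ratio is peak minus minimum fluorescence divided by baseline fluorescence; actives read low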
KCNQ1 APC inh = KCNQ1 channel inhibitors, confirmation, orthogonal assay, cell-based, automated electrophysiology; shares compounds with KCNQ1 block; KCNQ1-CHO cells, automated patch clamp current; calls only at 10 µM; 20% of 490 active; AID 624120, 2012;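 active = KCNQ1 current drop exceeding 3 SD of negative control wells, seen in both duplicate runs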;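 also: steady state current during a 2 s step from -80 to +40 mV; negative values mean current inhibition and positive values mean potentiation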
KCNQ2 inh = KCNQ2 channel inhibition, selectivity assay for KCNQ1 inhibitor project, cell-based; KCNQ2 cells, FluxOR thallium flux fluorescence; inhibition, % at 10 µM; shares compounds with KCNQ1 block; AID 651746, 2012; 71% of 1,600 active;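 active = mean percent inhibition of the KCNQ2 thallium signal more than 5 SD above the buffer-only control wells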;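 also: KCNQ2 expressed in CHO cells; 0% = buffer control wells and 100% = XE-991 inhibitor control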
KCNQ1 KCNE1 spec = KCNQ1/KCNE1 channel inhibition, selectivity assay for KCNQ1 inhibitor project, CHO-K1 cells, thallium flux, FluxOR; shares compounds with KCNQ1 block; FluxOR thallium flux fluorescence; inhibition, % at 10 µM; 77% of 1,600 active;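 active = mean percent inhibition of duplicate wells above the buffer-only control mean plus 3 SD of those controls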;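 also: 0% = buffer only wells and 100% = XE-991 inhibitor control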
KCNK9 inh conf = KCNK9 potassium channel inhibitors, confirmation, HEK293 cells, thallium flux, duplicate. shares compounds with KCNK9 block. FluxOR thallium flux fluorescence. inhibition, % at 10 µM. 43% of 4,900 active;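 active = thallium signal inhibited by more than 5 SD of the compound-free buffer control wells, on both duplicate plates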;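 also: 0% = assay buffer control wells without compound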
Kir21 sel = mouse Kir2.1 channel inhibition, confirmation, selectivity assay for KCNK9 modulator project, cell-based, HEK293, thallium flux; shares compounds with KCNK9 block; inhibition, % at 10 µM; 4% of 4,900 active; Kir2.1 cells, FluxOR thallium flux fluorescence; AID 492993, 2010;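 active = thallium signal drop more than 5 SD beyond the mean of the no-compound control wells, seen in both duplicate plates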;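 also: signal is fluorescence rise after thallium addition divided by baseline fluorescence; plate controls were assay buffer only for no effect and full block by chlorpromazine control for full effect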
KCNK9 uninduced = thallium flux in non-induced HEK293 cells, confirmation, counter-screen for KCNK9 inhibitor project, cell-based, second counter screen, non-induced KCNK9-HEK293; shares compounds with KCNK9 block; FluxOR thallium flux; inhibition, % at 10 µM; 40% of 4,900 active; AID 492997, 2010;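 active = thallium signal drop beyond 5 SD of the untreated control mean, on both duplicate plates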;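 also: plate controls were buffer only IC0 wells for no effect and SID17386958 at its maximal inhibitory level for full effect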
KCNK3 confirm = retest of human KCNK3 channel inhibitors, confirmation, CHO cells, FluxOR thallium flux, triplicate | ratio percent of control, % at 10 µM | shares compounds with KCNK3 inh | FluxOR fluorescence; 0% buffer, 100% carvedilol maximal block | 99% of 2,400 active;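 active = ratio percent of control, averaged over triplicates, above buffer control mean plus 5 SD, cut at about 64% in these data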;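 also: ratio is the fluorescence rise from min to max over baseline after thallium stimulus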
KCNK3 uninduced = thallium flux inhibition in non-induced cells, primary screen, counter-screen for KCNK3 inhibitor project, cell-based, non-induced KCNK3 line, FluxOR thallium, triplicate. shares compounds with KCNK3 inh. non-induced KCNK3 parental cells; hits give low values. thallium flux ratio (lower = more inhibition) at 10 µM. 40% of 2,400 active. AID 651747, 2012;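 active = thallium flux ratio, averaged over three wells, more than 5 SD below the buffer control mean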;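 also: host cells are CHO cells without KCNK3 induction; ratio is peak minus trough fluorescence over baseline then normalized to buffer controls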
Active calls of the source: *; i = inactive; . = no result shown; + = active, no number.

SMILES | KCNK9 block | Kir21 block | KCNQ1 block | KCNK3 inh | KCNQ1 act | hERG rescue | KCNQ1 block val | CHO Tl flux | KCNQ2 inh | KCNQ1 KCNE1 spec | KCNK3 confirm | KCNK3 uninduced | others
CCC(C)c1ccc(NC(=S)NCc2cccs2)cc1 (stereo not given) | i | -1.5 | 7* | -9.5* | i | -12 | 90* | 0.51 | 61%* | 95%* | 111* | i | KCNQ1 APC inh=+
CC(C)(CN1CCN(C(c2ccccc2)c2ccccc2)CC1)NS(=O)(=O)c1ccccc1 | -9.6* | -0.16 | 6* | i | i | -2 | 106* | 0.44 | i | 116%* | 103* | 0.16* | KCNQ1 APC inh=i;KCNK9 inh conf=40%*;Kir21 sel=i;KCNK9 uninduced=47%*
O=C(CCCOc1ccc(Cl)cc1Cl)N1CCCc2ccccc21 | i | -1.8 | 8* | -11* | i | -11 | 112* | 0.41 | 92%* | 167%* | 122* | 0.14* | KCNQ1 APC inh=i;KCNK9 inh conf=i;Kir21 sel=i;KCNK9 uninduced=33%*
Cc1cc(SCC(=O)c2ccc(O)c(O)c2)nc2ccccc12 | i | -1 | 9* | -9.4* | i | -17 | 100* | 0.47 | i | 116%* | 120* | 0.14* | KCNQ1 APC inh=i
CC1=NNC(=O)/C1=C\c1cn(-c2ccccc2)nc1-c1cccs1 | i | 1 | i | i | i | -6 | . | . | . | . | . | . | KCNK9 inh conf=i;Kir21 sel=i;KCNK9 uninduced=i
COc1cc(N=c2ssnc2Cl)cc(OC)c1 | i | -3.4 | i | i | i | -17 | . | . | . | . | . | . | KCNK9 inh conf=i;Kir21 sel=i;KCNK9 uninduced=i
COc1cc(C)c(NC(=O)C(=S)NCCc2ccccc2)cc1C | i | 1.2 | i | i | i | -12 | . | . | . | . | . | . | KCNK9 inh conf=i;Kir21 sel=i;KCNK9 uninduced=i
OCC1(Cc2ccccc2C(F)(F)F)CCN(Cc2ccccc2)CC1 | i | -0.25 | i | i | i | -17 | . | . | . | . | . | . | KCNK9 inh conf=i;Kir21 sel=i;KCNK9 uninduced=i
CCCNC(=O)c1ccc(N2CCC3(CC2)CC(c2ccccc2)=NO3)c(NC(=O)Cc2ccc(F)cc2)c1 | i | -2.9 | i | i | i | -11 | . | . | . | . | . | .
Cc1ccccc1OCC(O)Cn1c(=N)n(Cc2ccccc2)c2ccccc21 (stereo not given) | i | -12* | 12* | -12* | i | -26 | 130* | 0.41 | 99%* | i | 125* | i | KCNQ1 APC inh=i
O=C(Nc1ccc(OC(F)F)c(Cl)c1)c1cccc(OC(F)F)c1 | -12* | 0.7 | 12* | -11* | i | -29 | 106* | 0.52 | i | 43%* | 120* | i | KCNQ1 APC inh=+;KCNK9 inh conf=54%*;Kir21 sel=i;KCNK9 uninduced=i
O=C(c1ccccc1)C1Oc2ccccc2C2CC(c3cccs3)=NN12 (stereo not given) | i | 1 | i | i | i | -4 | . | . | . | . | . | .
CCCCc1nc(N2CCN(C(=O)c3ccco3)CC2)c(C#N)c2c1CCCC2 | -6.8* | -1.3 | 9* | -9.4* | i | -15 | 98* | 0.34* | 108%* | 46%* | 120* | i
c1ccc(CC2CCN(Cc3nc(-c4ccccc4)no3)CC2)cc1 | i | -1.4 | i | i | i | -12 | . | . | . | . | . | . | KCNK9 inh conf=i;Kir21 sel=i;KCNK9 uninduced=i
CCC(C(=O)Nc1cccc(C(F)(F)F)c1)c1ccccc1 (stereo not given) | -10* | 0.18 | 11* | -9.4* | i | -12 | 104* | 0.4 | 72%* | 116%* | 128* | 0.13* | KCNQ1 APC inh=+;KCNK9 inh conf=64%*;Kir21 sel=i;KCNK9 uninduced=44%*
CC(=O)c1ccccc1NS(=O)(=O)c1cccc2nsnc12 | i | 0.84 | i | i | i | -3 | . | . | . | . | . | .
O=C(c1cc(-c2cccc(Cl)c2)nc2ccccc12)N1CCN(c2ccccn2)CC1 | i | 0.2 | 6* | -9.9* | i | -9 | 69* | 0.42 | 108%* | 84%* | 120* | 0.12*
Cn1c(C(=O)N2CCN(c3cccc(C(F)(F)F)c3)CC2)cc2sccc21 | i | 1.9 | i | i | i | -14 | . | . | . | . | . | . | KCNK9 inh conf=i;Kir21 sel=i;KCNK9 uninduced=i
